Data set [1] deals with T1, UDP-glucuronosyltransferase 1A1 (Homo sapiens, UniProt P22309).
T1 sequence (P22309 whole entry): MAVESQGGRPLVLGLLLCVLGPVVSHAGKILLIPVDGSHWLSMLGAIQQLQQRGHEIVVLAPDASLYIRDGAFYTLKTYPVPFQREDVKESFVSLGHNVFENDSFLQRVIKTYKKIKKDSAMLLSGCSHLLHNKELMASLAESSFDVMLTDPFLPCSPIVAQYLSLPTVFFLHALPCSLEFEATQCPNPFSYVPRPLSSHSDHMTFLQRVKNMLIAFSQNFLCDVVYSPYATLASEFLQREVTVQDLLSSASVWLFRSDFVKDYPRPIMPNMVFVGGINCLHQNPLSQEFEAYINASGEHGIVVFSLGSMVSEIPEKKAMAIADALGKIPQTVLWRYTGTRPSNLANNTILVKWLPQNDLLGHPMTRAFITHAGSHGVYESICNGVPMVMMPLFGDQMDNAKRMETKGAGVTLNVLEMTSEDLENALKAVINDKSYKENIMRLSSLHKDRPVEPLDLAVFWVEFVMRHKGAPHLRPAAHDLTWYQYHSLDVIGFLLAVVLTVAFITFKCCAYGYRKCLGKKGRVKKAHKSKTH
The data set can be described thus: Drug metabolism assessed as human UGT1A1-mediated N-glucuronide-triclocarban formation expressed in baculovirus infected insect sf9 cells incubated for 5 mins prior to UDPGA addition measured after 5 to 30 mins by LC-UV analysis. It is filed as ADME. In outline:
(§1)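 Microsomes or UGT Supersomes (5 µg protein) were held 15 min on ice with alamethicin in 100 mM potassium phosphate pH 7.4. TCC was added at 10 µM (2% DMSO) with 10 mM MgCl2 and 10 mM saccharolactone, pre-warmed 5 min at 37 °C, then started with UDPGA. Samples at 5, 10, 15 and 30 min were quenched in ACN. Product was read by LC-UV at 265 nm; rate came from regression over time, three incubations.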

Data set [2] deals with T2, UDP-glucuronosyltransferase 2B7 (Homo sapiens, UniProt P16662).
T2 sequence (P16662 whole entry): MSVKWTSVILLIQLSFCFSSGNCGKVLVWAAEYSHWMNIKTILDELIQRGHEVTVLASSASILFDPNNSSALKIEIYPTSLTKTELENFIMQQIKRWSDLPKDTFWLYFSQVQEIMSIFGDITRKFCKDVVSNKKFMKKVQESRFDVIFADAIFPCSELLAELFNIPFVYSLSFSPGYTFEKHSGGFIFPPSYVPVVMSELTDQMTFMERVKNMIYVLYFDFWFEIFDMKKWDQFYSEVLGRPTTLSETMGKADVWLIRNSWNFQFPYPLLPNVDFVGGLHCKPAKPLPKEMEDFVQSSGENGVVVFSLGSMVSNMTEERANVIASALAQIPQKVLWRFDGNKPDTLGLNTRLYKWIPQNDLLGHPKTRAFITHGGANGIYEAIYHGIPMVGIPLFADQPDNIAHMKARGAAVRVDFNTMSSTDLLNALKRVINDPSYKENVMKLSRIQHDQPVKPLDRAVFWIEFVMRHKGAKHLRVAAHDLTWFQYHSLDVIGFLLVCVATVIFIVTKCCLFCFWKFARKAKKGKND
Briefly: Drug metabolism assessed as human UGT2B7-mediated N-glucuronide-triclocarban formation expressed in baculovirus infected insect sf9 cells incubated for 5 mins prior to UDPGA addition measured after 5 to 30 mins by LC-UV analysis. It is filed as ADME. In short, it runs like this: as §1

A short description of data set [3]: Drug excretion in Swiss webster mouse urine assessed as N'-glucuronide-triclocarban formation at 5 mg/kg, po by LC-MS analysis. In kind it is ADME, organism-based. Also on record: dose 5 mg/kg, route oral. The settings on record: in vivo. In outline: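 Mice were housed two per metabolic cage, with blank urine collected over the 24 h before dosing. TCC was given by oral gavage as a 1 mg/mL solution in 20/80 DMSO/PEG400 (v/v) at 5 mg/kg. Urine was collected at 0-24 h and 24-48 h and analysed by online LC-MS. Values are the mean of two independent experiments.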

Data set [4] in a line: Drug excretion in Sprague-Dawley rat urine assessed as N'-glucuronide-triclocarban formation at 1 mg/kg, po by LC-MS analysis. In kind it is ADME, organism-based. The following applies: in vivo. Also on record: dose 1 mg/kg, route oral.
Data set [5] in a line: Drug excretion in Sprague-Dawley rat urine assessed as 3'-O-glucuronide-triclocarban formation at 1 mg/kg, po by LC-MS analysis. Also on record: dose 1 mg/kg, route oral. It is filed as ADME, organism-based. The following applies: in vivo.
Data set [6] concerns the target T3, UDP-glucuronosyltransferase 2B4 (Homo sapiens, UniProt P06133).
T3 sequence (P06133 whole entry): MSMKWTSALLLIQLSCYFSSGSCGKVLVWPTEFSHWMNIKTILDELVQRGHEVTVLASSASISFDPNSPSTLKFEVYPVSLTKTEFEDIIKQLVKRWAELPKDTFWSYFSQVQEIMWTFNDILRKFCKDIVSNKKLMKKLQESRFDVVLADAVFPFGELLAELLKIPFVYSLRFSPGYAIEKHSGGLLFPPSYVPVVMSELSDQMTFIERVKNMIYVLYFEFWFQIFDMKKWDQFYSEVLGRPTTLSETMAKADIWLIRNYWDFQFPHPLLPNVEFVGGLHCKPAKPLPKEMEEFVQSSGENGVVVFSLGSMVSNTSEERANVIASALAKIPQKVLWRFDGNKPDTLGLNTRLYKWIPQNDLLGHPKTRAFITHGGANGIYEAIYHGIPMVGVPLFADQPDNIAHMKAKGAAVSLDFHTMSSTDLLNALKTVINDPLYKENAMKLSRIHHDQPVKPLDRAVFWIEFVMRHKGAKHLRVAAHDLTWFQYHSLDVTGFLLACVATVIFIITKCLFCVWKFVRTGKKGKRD
The data set can be described thus: Drug metabolism assessed as human UGT2B4-mediated N'-glucuronide-triclocarban formation expressed in baculovirus infected insect sf9 cells incubated for 5 mins prior to UDPGA addition measured after 5 to 30 mins by LC-UV analysis. In kind it is ADME. In outline:
as §1

For data set [7], the target named is T2, UDP-glucuronosyltransferase 2B7. Briefly: Drug metabolism assessed as human UGT2B7-mediated N'-glucuronide-triclocarban formation expressed in baculovirus infected insect sf9 cells incubated for 5 mins prior to UDPGA addition measured after 5 to 30 mins by LC-UV analysis. It is filed as ADME. In outline:
as §1

Molecules are shown by their SMILES.

As to `O=C(Nc1ccc(Cl)cc1)Nc1ccc(Cl)c(Cl)c1` [TRICLOCARBAN], the Drug metabolism entry in data set [1], in data set [2], in data set [6] and in data set [7] was “metabolite_not_detected” throughout. Also, the Drug excretion result is “metabolite_detected” in data set [3], “metabolite_not_detected” in data set [4] and “metabolite_detected” in data set [5].

The record behind these values is ChEMBL document CHEMBL3525967, “In vitro glucuronidation of the antibacterial triclocarban and its oxidative metabolites” (Drug Metab Dispos, 2012).
